The list is not random: actives were taken first. Their share in the collection is about 4%.
MPTP block: blocks calcium-induced mitochondrial swelling | actives 1.4% (n = 360,000) | inhibition, % at 10 µM | isolated mouse mitochondria, Ca2+ swelling absorbance, 30 min;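 active means inhibition of 50% or more, scaled per plate between neutral and stimulator controls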;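 further: 0% = DMSO wells given calcium and 100% = 1 mM EGTA wells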
GPR7 antag: human neuropeptides B/W receptor 1 antagonism; P48145; GPR7-expressing cells, fluorescence antagonist assay; inhibition, % at 4.4 µM; actives 1.1% (n = 290,000); AID 1861; in the data active means inhibition above about 16%, passing the limit was not always enough;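 further: cells stimulated with the agonist NPW; 0% = agonist with vehicle and 100% = vehicle without agonist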
DAGLB inh: blocks human DAGLB lipase activity. actives 0.059% (n = 340,000). AID 504411. HEK293T DAGLB membrane lysate, EnzChek fluorogenic substrate. inhibition, % at 5.17 µM; in the data active means inhibition above about 34%;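 further: 0% = enzyme with vehicle and 100% = wells lacking enzyme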
Target sequence (Q8NCG7 whole entry, looked up): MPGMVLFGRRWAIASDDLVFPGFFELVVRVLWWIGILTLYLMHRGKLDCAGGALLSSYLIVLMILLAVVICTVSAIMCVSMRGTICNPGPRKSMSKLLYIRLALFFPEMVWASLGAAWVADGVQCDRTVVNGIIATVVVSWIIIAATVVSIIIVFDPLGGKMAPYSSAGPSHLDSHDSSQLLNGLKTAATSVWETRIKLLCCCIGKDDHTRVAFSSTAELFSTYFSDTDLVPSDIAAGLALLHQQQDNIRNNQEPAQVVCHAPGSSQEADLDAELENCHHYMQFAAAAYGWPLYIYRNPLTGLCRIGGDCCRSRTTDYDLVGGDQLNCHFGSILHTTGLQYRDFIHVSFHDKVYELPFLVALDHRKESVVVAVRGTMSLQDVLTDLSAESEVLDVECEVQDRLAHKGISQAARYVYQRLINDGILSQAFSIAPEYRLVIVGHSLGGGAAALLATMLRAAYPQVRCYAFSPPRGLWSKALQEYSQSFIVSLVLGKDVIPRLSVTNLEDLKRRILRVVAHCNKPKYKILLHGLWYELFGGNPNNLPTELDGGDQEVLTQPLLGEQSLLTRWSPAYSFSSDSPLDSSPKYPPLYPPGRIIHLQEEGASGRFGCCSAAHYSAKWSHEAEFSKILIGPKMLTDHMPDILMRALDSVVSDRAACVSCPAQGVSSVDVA
TAAR1 antag: antagonists of human TAAR1; CHO RD-HGA16 TAAR1, Fluo-8 calcium fluorescence, antagonist; inhibition, % at 3 µM; actives 1.5% (n = 360,000); AID 624466;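 active means inhibition above a per-plate cutoff, the mean inhibition of test compounds on that plate plus 3 SD, cut at about 49% in these data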;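 further: 0% = DMSO plus EC80 beta-PEA response and 100% = DMSO alone without agonist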
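Test system – hTAAR1-expressing CHO RD-HGA16 cells, Gα16-coupled · Reagent – β-PEA at EC80 concentration, post-compound challenge · Compound dosing – 3 µM, single point · Timing – 140 s kinetic read after compound, 140 s after agonist · Detection – Fluo-8 intracellular calcium dye fluorescence, real-time kinetic reads · Control set – DMSO and EC80 PEA controls · Repeats – n of 1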
TAAR1 agonist: agonists of human TAAR1; activation, % at 3 µM; CHO RD-HGA16 TAAR1, Fluo-8 calcium fluorescence; vehicle wells 0%, saturating PEA agonist 100%; actives 0.99% (n = 360,000);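 active means activation above the mean activation of all test compounds in the run plus 3 SD, cut at about 38% in these data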
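Assay system: CHO-derived RD-HGA16 cells with stable Gα16 and human TAAR1; timing: 17-24 h seeding, 75 min 37 °C dye, 30 min RT; read-out: % activation from peak over basal fluorescence ratio, DMSO-to-PEA scaled; measured by: kinetic Fluo-8 calcium fluorescence; benchmarks: low control DMSO, high control PEA (EC100); doses: 3 µM single concentration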
TAAR1 ag confirm: human TAAR1 agonism, confirmed | CHO RD-HGA16 TAAR1, Fluo-8 calcium fluorescence; scaled: DMSO 0%, maximal phenethylamine 100% | activation, % at 3 µM | actives 82% (n = 2,400) | AID 651783 | shares compounds with TAAR1 agonist;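 active means activation above a cutoff set at the run's mean compound activation plus 3 SD, cut at about 39% in these data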
Ga16 ag counter: counter-screen for TAAR1 agonists: nonselective agonists in parental cells. CHO-Ga16 parental, Fluo-8 calcium fluorescence; normalized to maximal ATP response, DMSO zero. activation, % at 3 µM. actives 50% (n = 2,400). AID 651787. shares compounds with TAAR1 agonist;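 active means activation above the run cutoff, the mean activation over all tested wells plus 3 SD, cut at about 12% in these data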;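 further: 0% = DMSO wells and 100% = maximal ATP response on the peak over basal ratio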
TAAR1 desensitize: human TAAR1 agonist that also desensitizes the receptor; actives 46% (n = 2,400); shares compounds with TAAR1 agonist; CHO RD-HGA16 hTAAR1, Fluo-8 calcium, beta-PEA response inhibition; inhibition, % at 3 µM;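 active means inhibition above the run cutoff, the mean inhibition of all test compounds plus 3 SD, cut at about 49% in these data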;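 further: beta-PEA stimulus applied at its EC80; loss of beta-PEA calcium signal after compound pretreatment read as receptor desensitization; 0% = DMSO with beta-PEA at EC80 and 100% = DMSO alone without agonist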
Ga16 antag count: nonselective Ga16 antagonism, counter-screen; shares compounds with TAAR1 agonist; CHO-Ga16 ATP-induced calcium, Fluo-8 fluorescence; inhibition, % at 3 µM; actives 39% (n = 2,400);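 active means inhibition above the plate's mean compound inhibition plus 3 SD, computed per plate, cut at about 22% in these data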;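 further: 0% = EC80 ATP with DMSO and 100% = DMSO wells without ATP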
* hit, by the source's call; x = no result given.

SMILES	MPTP block	GPR7 antag	DAGLB inh	TAAR1 antag	TAAR1 agonist	TAAR1 ag confirm	Ga16 ag counter	TAAR1 desensitize	Ga16 antag count
CCOc1cccc(-c2c(C(=O)N/N=C/c3ccsc3)nnn2-c2nonc2N)c1	-1	-16	0	20	118*	136*	93*	67*	27*
Cc1ccc(NS(=O)(=O)c2ccc(C(=O)N3CCCC(C(F)(F)F)C3)cc2)cc1 (centres undefined)	-1	x	1	89*	142*	125*	90*	88*	48*
COc1ccc(S(=O)(=O)N(C)Cc2ccc3c(c2)OCCO3)cc1	0	x	-3	-7	2	x	x	x	x
Fc1ccc(NC(=S)N2CCc3ccccc3C2)c(F)c1	0	-11	-3	18	43*	72*	13*	21	4
Cc1ccc(O)c(NC2=C(Cl)C(=O)N(Cc3ccccc3)C2=O)c1	1	1	4	13	-1	x	x	x	x
COC(=O)[C@]12CCCCC=C1N(Cc1ccc3c(c1)OCO3)C(=O)[C@H](CC(=O)NCCCCc1ccccc1)C2	-2	x	x	23	1	x	x	x	x
COc1ccc(NC(=S)N2CCc3ccccc3C2)cc1OC	-2	-7	3	x	x	x	7	x	4
C[C@H]1[C@H](c2ccccc2)Oc2cccc(NCCc3ccccc3)c2S(=O)(=O)N1Cc1cccc(Cl)c1	x	x	x	1	40*	62*	9	17	12
Cc1ccc(-c2c(C(=O)N/N=C/c3ccsc3)nnn2-c2nonc2N)cc1	-1	-14	3	50*	133*	125*	90*	72*	34*
S=C(NCc1cccs1)Nc1ccccc1Cl	2	4	-1	8	-1	x	x	x	x
CN(CCc1ccccc1)c1cc2c(c3c1ccn3C)C1CCC2C1 (centres undefined)	1	x	x	39	82*	52*	1	-6	4
O=C(CSCc1c(F)cccc1Cl)NCCc1ccccc1	0	-8	-13	12	43*	80*	1	39	-2
C=CC[C@@H](CC(=O)N(CCO)Cc1ccccc1)C(=O)N[C@H](COC(=O)[C@@H](CC=C)CC(=O)OC(C)(C)C)c1ccccc1	2	x	-8	45	8	x	x	x	x
COC(=O)C1=C(C)N(Cc2cccc(C(F)(F)F)c2)C(=NCc2ccc3c(c2)OCO3)NC1c1cccc(F)c1 (centres undefined)	x	x	x	58*	65*	58*	20*	68*	43*
CCC1(c2ccc(F)cc2)NC(=O)N(CC(=O)Nc2ccccc2Cl)C1=O (centres undefined)	1	20	3	17	80*	72*	36*	33	19
CCn1cc(C(=O)O)c(=O)c2cc(F)c(N/N=C/c3ccccc3)cc21	9	-7	19	70*	56*	82*	2	85*	8
CN1CCN(c2ccc(NC(=O)c3ccc([N+](=O)[O-])o3)cc2Cl)CC1	-1	-4	1	4	45*	55*	1	28	12
Cn1c(NCCOc2ccccc2Cl)nc2cc(-c3ccc(F)cc3)sc2c1=O	-1	x	x	6	-1	x	x	x	x
CCN(CC)CCc1c(C)[nH]c(C(=O)OCc2ccccc2)c1C	0	4	2	26	71*	73*	1	74*	2
COc1ccc(C(=O)NC(=S)NNC(=O)c2c(-c3ccccc3)noc2C)cc1OC	-4	-3	x	-1	68*	70*	47*	24	11
O=C(O)c1ccccc1C(=O)NCCc1ccc(Cl)cc1	2	6	0	17	60*	61*	7	27	9
COc1ccc(NC(=O)c2cc3ccccc3cc2O)cc1	7	13	4	1	14	x	x	x	x
C[C@@H]1CN([C@@H](C)CO)C(=O)CCCn2cc(nn2)CO[C@H]1CN(C)C(=O)Nc1ccc(-c2cccs2)cc1	x	x	x	-17	4	x	x	x	x
Cc1nn(C2CCS(=O)(=O)C2)c(C)c1CN(C)C(=O)c1cccc(Cl)c1 (centres undefined)	1	x	-1	0	0	x	x	x	x
OC[C@@H]1CN(Cc2cccs2)C[C@H](n2cnc3c(NCc4ccncc4)ncnc32)O1	0	x	x	-26	2	x	x	x	x
SMILES	MPTP block	GPR7 antag	DAGLB inh	TAAR1 antag	TAAR1 agonist	TAAR1 ag confirm	Ga16 ag counter	TAAR1 desensitize	Ga16 antag count
O=C(O)Cn1cc(CN2CCOCC2)c2ccccc21	0	-18	2	-8	-1	x	x	x	x
C[C@@H]1CCCCO[C@@H](CN(C)CC2CC2)[C@@H](C)CN([C@H](C)CO)C(=O)c2cc(N(C)C)ccc2O1	-3	x	3	x	x	x	x	x	x
Cc1ccc(S(=O)(=O)N2CCC(C(=O)OCC(=O)N(C)C3CCS(=O)(=O)C3)CC2)cc1C (centres undefined)	0	x	1	-19	3	x	x	x	x
Cc1cc(=O)c2c(ccc3c(=O)cc(C)[nH]c32)[nH]1	x	x	x	-30	3	x	x	x	x
Cc1ccc(-c2c(C(=O)N/N=C/c3cccs3)nnn2-c2nonc2N)cc1	-1	-12	0	x	x	x	x	x	x
O=C(COC(=O)/C=C/c1cccc(F)c1)NC1CCCCCC1	-1	x	-2	54*	64*	88*	38*	72*	19
Cc1ccc(NC(=O)N2CCc3ccccc3C2)c(C)c1	1	-1	2	43	92*	66*	3	20	12
COc1ccc(S(=O)(=O)N2CCCc3nc(C)c(C)cc32)cc1	x	x	x	-5	-1	x	x	x	x
O=C(NCCc1cccs1)c1ccc(CS(=O)Cc2cccc(Cl)c2)o1 (centres undefined)	-1	x	-3	22	63*	57*	1	39	5
NC(Cc1ccc(Cl)cc1)c1csc(Nc2cc(Oc3ccccc3)ncn2)n1 (centres undefined)	6	x	x	28	34	x	x	x	x
CCOC(=O)C(NCCc1ccc(F)cc1)(NC(=O)CC)C(F)(F)F (centres undefined)	0	-10	0	18	51*	64*	6	10	-3
O=C(N/N=C/c1cccc(O)c1)N/N=C/c1cccc(O)c1	0	3	-2	16	46*	81*	1	38	11
CC(=O)C1=C(C)NC(=S)NC1c1ccc(F)cc1 (centres undefined)	x	x	x	0	3	x	x	x	x
Nc1[nH]c(C(=O)c2ccccc2)c(-c2cc(F)ccc2Br)c1C(=O)NCCc1c[nH]c2ccccc12	x	x	x	1	2	x	x	x	x
